Measurements as given in ChEMBL document CHEMBL1151428, “Capability of 11 antipneumococcal antibiotics to select for resistance by multistep and single-step methodologies” (2007).
Converted amounts (≈) assume the structure as drawn.

Columns and labels:
Format in all cases: functional
Streptococcus pneumoniae [1] = assay: Antimicrobial activity against drug-resistant Streptococcus pneumoniae isolate 3665 after 38 passages with moxifloxacin measured after 10 antibiotic-free subculture by multi-step resistance selection technique
Streptococcus pneumoniae [2] = assay: Antimicrobial activity against drug-resistant Streptococcus pneumoniae isolate 37 after 14 passages with Telithromycin measured after 10 antibiotic-free subculture by multi-step resistance selection technique
Streptococcus pneumoniae [3] = assay: Antimicrobial activity against drug-resistant Streptococcus pneumoniae isolate 1635 after 49 passages with clarithromycin measured after 10 antibiotic-free subculture by multi-step resistance selection technique
Streptococcus pneumoniae [4] = assay: Antimicrobial activity against drug-resistant Streptococcus pneumoniae isolate 1077 after 29 passages with azithromycin measured after 10 antibiotic-free subculture by multi-step resistance selection technique
In short: (§1)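 Mutants selected by daily broth passage in subinhibitory drug in cation-adjusted Mueller-Hinton broth with 5% lysed horse blood. Stability was tested by 10 daily passages on blood agar without antibiotic, then macrodilution MIC.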

Streptococcus pneumoniae [5] = assay: Antimicrobial activity against drug-resistant Streptococcus pneumoniae isolate 1635 after 50 passages by multi-step resistance selection technique
In short: (§2)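 Daily serial passage in subinhibitory drug levels in 1 ml cation-adjusted Mueller-Hinton broth with 5% lysed horse blood; fresh broth for tigecycline. Each day, 10 μl were taken from the tube one to two dilutions below the MIC whose turbidity matched the growth control, and used to set the next MIC. MIC by macrodilution.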

Streptococcus pneumoniae [6] = assay: Antimicrobial activity against drug-resistant Streptococcus pneumoniae isolate 3274 by NCCLS M7-A7 method
Streptococcus pneumoniae [7] = assay: Antimicrobial activity against drug-resistant Streptococcus pneumoniae isolate 3676 by NCCLS M7-A7 method
Streptococcus pneumoniae [8] = assay: Antimicrobial activity against drug-resistant Streptococcus pneumoniae isolate 3243 by NCCLS M7-A7 method
Streptococcus pneumoniae [9] = assay: Antimicrobial activity against drug-resistant Streptococcus pneumoniae isolate 3665 by NCCLS M7-A7 method
Streptococcus pneumoniae [10] = assay: Antimicrobial activity against drug-resistant Streptococcus pneumoniae isolate 1076 after 35 passages with moxifloxacin measured after 10 antibiotic-free subculture by multi-step resistance selection technique; in short: as §1
Streptococcus pneumoniae [11] = assay: Antimicrobial activity against drug-resistant Streptococcus pneumoniae isolate 24 by NCCLS M7-A7 method
Streptococcus pneumoniae [12] = assay: Antimicrobial activity against drug-resistant Streptococcus pneumoniae isolate 3665 after 14 passages with Telithromycin measured after 10 antibiotic-free subculture by multi-step resistance selection technique
Streptococcus pneumoniae [13] = assay: Antimicrobial activity against drug-resistant Streptococcus pneumoniae isolate 1635 after 14 passages with clindamycin measured after 10 antibiotic-free subculture by multi-step resistance selection technique
Streptococcus pneumoniae [14] = assay: Antimicrobial activity against drug-resistant Streptococcus pneumoniae isolate 3665 after 26 passages with clarithromycin measured after 10 antibiotic-free subculture by multi-step resistance selection technique
Streptococcus pneumoniae [15] = assay: Antimicrobial activity against drug-resistant Streptococcus pneumoniae isolate 24 after 50 passages with moxifloxacin measured after 10 antibiotic-free subculture by multi-step resistance selection technique; in short: as §1
Streptococcus pneumoniae [16] = assay: Antimicrobial activity against drug-resistant Streptococcus pneumoniae isolate 2527 after 14 passages with gemifloxacin measured after 10 antibiotic-free subculture by multi-step resistance selection technique; in short: as §1
Streptococcus pneumoniae [17] = assay: Antimicrobial activity against drug-resistant Streptococcus pneumoniae isolate 3413 after 50 passages by multi-step resistance selection technique; in short: as §2
Streptococcus pneumoniae [18] = assay: Antimicrobial activity against drug-resistant Streptococcus pneumoniae isolate 1076 after 50 passages by multi-step resistance selection technique
In short: (§3)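 Daily serial passage in subinhibitory drug levels in 1 ml cation-adjusted Mueller-Hinton broth with 5% lysed horse blood; fresh broth for tigecycline. Each day, 10 μl were taken from the tube one to two dilutions below the MIC whose turbidity matched the growth control, and used to set the next MIC. […] MIC by macrodilution.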

Streptococcus pneumoniae [19] = assay: Antimicrobial activity against drug-resistant Streptococcus pneumoniae isolate 3243 after 20 passages with moxifloxacin measured after 10 antibiotic-free subculture by multi-step resistance selection technique; in short: as §1
Streptococcus pneumoniae [20] = assay: Antimicrobial activity against drug-resistant Streptococcus pneumoniae isolate 2527 by NCCLS M7-A7 method
Streptococcus pneumoniae [21] = assay: Antimicrobial activity against drug-resistant Streptococcus pneumoniae isolate 24 after 50 passages by multi-step resistance selection technique; in short: as §2
Streptococcus pneumoniae [22] = assay: Antimicrobial activity against drug-resistant Streptococcus pneumoniae isolate 1077 after 50 passages by multi-step resistance selection technique; in short: as §2
Streptococcus pneumoniae [23] = assay: Antimicrobial activity against drug-resistant Streptococcus pneumoniae isolate 3243 after 33 passages with azithromycin measured after 10 antibiotic-free subculture by multi-step resistance selection technique; in short: as §1
Streptococcus pneumoniae [24] = assay: Antimicrobial activity against drug-resistant Streptococcus pneumoniae isolate 3676 after 14 passages with Telithromycin measured after 10 antibiotic-free subculture by multi-step resistance selection technique
Streptococcus pneumoniae [25] = assay: Antimicrobial activity against drug-resistant Streptococcus pneumoniae isolate 24 after 14 passages with Telithromycin measured after 10 antibiotic-free subculture by multi-step resistance selection technique; in short: as §1
Streptococcus pneumoniae [26] = assay: Antimicrobial activity against drug-resistant Streptococcus pneumoniae isolate 3676 after 50 passages with moxifloxacin measured after 10 antibiotic-free subculture by multi-step resistance selection technique
Streptococcus pneumoniae [27] = assay: Antimicrobial activity against drug-resistant Streptococcus pneumoniae isolate 3413 by NCCLS M7-A7 method
Streptococcus pneumoniae [28] = assay: Antimicrobial activity against drug-resistant Streptococcus pneumoniae isolate 3009 by NCCLS M7-A7 method
Streptococcus pneumoniae [29] = assay: Antimicrobial activity against drug-resistant Streptococcus pneumoniae isolate 3676 after 44 passages with clarithromycin measured after 10 antibiotic-free subculture by multi-step resistance selection technique
Streptococcus pneumoniae [30] = assay: Antimicrobial activity against drug-resistant Streptococcus pneumoniae isolate 37 after 50 passages by multi-step resistance selection technique
In short: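 Daily serial passage in broth at subinhibitory drug levels: 1 ml cation-adjusted Mueller-Hinton broth with 5% lysed horse blood; fresh broth for tigecycline. Each day 10 μl inoculum taken from the tube one to two dilutions below MIC matching growth-control turbidity, used to set next MIC.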

Streptococcus pneumoniae [31] = assay: Antimicrobial activity against drug-resistant Streptococcus pneumoniae isolate 1635 after 14 passages with azithromycin measured after 10 antibiotic-free subculture by multi-step resistance selection technique; in short: as §1
Streptococcus pneumoniae [32] = assay: Antimicrobial activity against drug-resistant Streptococcus pneumoniae isolate 1077 by NCCLS M7-A7 method
Streptococcus pneumoniae [33] = assay: Antimicrobial activity against drug-resistant Streptococcus pneumoniae isolate 3009 after 19 passages with moxifloxacin measured after 10 antibiotic-free subculture by multi-step resistance selection technique; in short: as §1
Streptococcus pneumoniae [34] = assay: Antimicrobial activity against drug-resistant Streptococcus pneumoniae isolate 3243 after 50 passages by multi-step resistance selection technique; in short: as §3
Streptococcus pneumoniae [35] = assay: Antimicrobial activity against drug-resistant Streptococcus pneumoniae isolate 3274 after 50 passages by multi-step resistance selection technique; in short: as §2
Streptococcus pneumoniae [36] = assay: Antimicrobial activity against drug-resistant Streptococcus pneumoniae isolate 3009 after 21 passages with gemifloxacin measured after 10 antibiotic-free subculture by multi-step resistance selection technique; in short: as §1
Streptococcus pneumoniae [37] = assay: Antimicrobial activity against drug-resistant Streptococcus pneumoniae isolate 37 by NCCLS M7-A7 method
Streptococcus pneumoniae [38] = assay: Antimicrobial activity against drug-resistant Streptococcus pneumoniae isolate 3243 after 29 passages with Telithromycin measured after 10 antibiotic-free subculture by multi-step resistance selection technique; in short: as §1
Streptococcus pneumoniae [39] = assay: Antimicrobial activity against drug-resistant Streptococcus pneumoniae isolate 3009 after 18 passages with levofloxacin measured after 10 antibiotic-free subculture by multi-step resistance selection technique; in short: as §1
Streptococcus pneumoniae [40] = assay: Antimicrobial activity against drug-resistant Streptococcus pneumoniae isolate 3009 after 25 passages with clarithromycin measured after 10 antibiotic-free subculture by multi-step resistance selection technique

Q: Which results are given for `C[C@@H](O)[C@H]1C(=O)N2C(C(=O)O)=C(SCCNC=N)C[C@H]12` [IMIPENEM ANHYDROUS]?
A: MIC (Streptococcus pneumoniae [1]): 0.03 mg/L (≈ 0.1 µM); MIC (Streptococcus pneumoniae [2]): 0.25 mg/L (≈ 0.835 µM); MIC (Streptococcus pneumoniae [3]): 0.002 mg/L (≈ 0.00668 µM); MIC (Streptococcus pneumoniae [4]): 0.008 mg/L (≈ 0.0267 µM); MIC (Streptococcus pneumoniae [5]): 0.002 mg/L (≈ 0.00668 µM); MIC (Streptococcus pneumoniae [6]): 0.016 mg/L (≈ 0.0534 µM); MIC (Streptococcus pneumoniae [7]): 0.016 mg/L (≈ 0.0534 µM); MIC (Streptococcus pneumoniae [8]): 0.016 mg/L (≈ 0.0534 µM); MIC (Streptococcus pneumoniae [9]): 0.03 mg/L (≈ 0.1 µM); MIC (Streptococcus pneumoniae [10]): 0.008 mg/L (≈ 0.0267 µM); MIC (Streptococcus pneumoniae [11]): 0.5 mg/L (≈ 1.67 µM); MIC (Streptococcus pneumoniae [12]): 0.008 mg/L (≈ 0.0267 µM); MIC (Streptococcus pneumoniae [13]): 0.002 mg/L (≈ 0.00668 µM); MIC (Streptococcus pneumoniae [14]): 0.03 mg/L (≈ 0.1 µM); MIC (Streptococcus pneumoniae [15]): 0.5 mg/L (≈ 1.67 µM); MIC (Streptococcus pneumoniae [16]): 0.125 mg/L (≈ 0.418 µM); MIC (Streptococcus pneumoniae [17]): 0.06 mg/L (≈ 0.2 µM); MIC (Streptococcus pneumoniae [18]): 0.008 mg/L (≈ 0.0267 µM); MIC (Streptococcus pneumoniae [19]): 0.004 mg/L (≈ 0.0134 µM); MIC (Streptococcus pneumoniae [20]): 0.25 mg/L (≈ 0.835 µM); MIC (Streptococcus pneumoniae [21]): 0.5 mg/L (≈ 1.67 µM); MIC (Streptococcus pneumoniae [22]): 0.008 mg/L (≈ 0.0267 µM); MIC (Streptococcus pneumoniae [23]): 0.03 mg/L (≈ 0.1 µM); MIC (Streptococcus pneumoniae [24]): 0.008 mg/L (≈ 0.0267 µM); MIC (Streptococcus pneumoniae [25]): 0.25 mg/L (≈ 0.835 µM); MIC (Streptococcus pneumoniae [26]): 0.03 mg/L (≈ 0.1 µM); MIC (Streptococcus pneumoniae [27]): 0.125 mg/L (≈ 0.418 µM); MIC (Streptococcus pneumoniae [28]): 0.008 mg/L (≈ 0.0267 µM); MIC (Streptococcus pneumoniae [29]): 0.016 mg/L (≈ 0.0534 µM); MIC (Streptococcus pneumoniae [30]): 0.5 mg/L (≈ 1.67 µM); MIC (Streptococcus pneumoniae [31]): 0.002 mg/L (≈ 0.00668 µM); MIC (Streptococcus pneumoniae [32]): 0.008 mg/L (≈ 0.0267 µM); MIC (Streptococcus pneumoniae [33]): 0.008 mg/L (≈ 0.0267 µM); MIC (Streptococcus pneumoniae [34]): 0.016 mg/L (≈ 0.0534 µM); MIC (Streptococcus pneumoniae [35]): 0.03 mg/L (≈ 0.1 µM); MIC (Streptococcus pneumoniae [36]): 0.008 mg/L (≈ 0.0267 µM); MIC (Streptococcus pneumoniae [37]): 0.5 mg/L (≈ 1.67 µM); MIC (Streptococcus pneumoniae [38]): 0.016 mg/L (≈ 0.0534 µM)

Q: Which results are given for `CN(C)c1cc(NC(=O)CNC(C)(C)C)c(O)c2c1C[C@H]1C[C@H]3[C@H](N(C)C)C(O)=C(C(N)=O)C(=O)[C@@]3(O)C(O)=C1C2=O` [TIGECYCLINE]?
A: MIC (Streptococcus pneumoniae [1]): 0.03 mg/L (≈ 0.0512 µM); MIC (Streptococcus pneumoniae [2]): 0.03 mg/L (≈ 0.0512 µM); MIC (Streptococcus pneumoniae [3]): 0.016 mg/L (≈ 0.0273 µM); MIC (Streptococcus pneumoniae [4]): 0.03 mg/L (≈ 0.0512 µM); MIC (Streptococcus pneumoniae [5]): 0.03 mg/L (≈ 0.0512 µM); MIC (Streptococcus pneumoniae [6]): 0.03 mg/L (≈ 0.0512 µM); MIC (Streptococcus pneumoniae [7]): 0.016 mg/L (≈ 0.0273 µM); MIC (Streptococcus pneumoniae [8]): 0.03 mg/L (≈ 0.0512 µM); MIC (Streptococcus pneumoniae [9]): 0.016 mg/L (≈ 0.0273 µM); MIC (Streptococcus pneumoniae [10]): 0.06 mg/L (≈ 0.102 µM); MIC (Streptococcus pneumoniae [11]): 0.03 mg/L (≈ 0.0512 µM); MIC (Streptococcus pneumoniae [12]): 0.03 mg/L (≈ 0.0512 µM); MIC (Streptococcus pneumoniae [13]): 0.03 mg/L (≈ 0.0512 µM); MIC (Streptococcus pneumoniae [39]): 0.06 mg/L (≈ 0.102 µM); MIC (Streptococcus pneumoniae [14]): 0.03 mg/L (≈ 0.0512 µM); MIC (Streptococcus pneumoniae [15]): 0.03 mg/L (≈ 0.0512 µM); MIC (Streptococcus pneumoniae [16]): 0.03 mg/L (≈ 0.0512 µM); MIC (Streptococcus pneumoniae [17]): 0.03 mg/L (≈ 0.0512 µM); MIC (Streptococcus pneumoniae [18]): 0.03 mg/L (≈ 0.0512 µM); MIC (Streptococcus pneumoniae [19]): 0.03 mg/L (≈ 0.0512 µM); MIC (Streptococcus pneumoniae [20]): 0.016 mg/L (≈ 0.0273 µM); MIC (Streptococcus pneumoniae [21]): 0.03 mg/L (≈ 0.0512 µM); MIC (Streptococcus pneumoniae [22]): 0.016 mg/L (≈ 0.0273 µM); MIC (Streptococcus pneumoniae [23]): 0.06 mg/L (≈ 0.102 µM); MIC (Streptococcus pneumoniae [24]): 0.03 mg/L (≈ 0.0512 µM); MIC (Streptococcus pneumoniae [25]): 0.03 mg/L (≈ 0.0512 µM); MIC (Streptococcus pneumoniae [26]): 0.03 mg/L (≈ 0.0512 µM); MIC (Streptococcus pneumoniae [27]): 0.016 mg/L (≈ 0.0273 µM); MIC (Streptococcus pneumoniae [29]): 0.03 mg/L (≈ 0.0512 µM); MIC (Streptococcus pneumoniae [30]): 0.016 mg/L (≈ 0.0273 µM); MIC (Streptococcus pneumoniae [31]): 0.03 mg/L (≈ 0.0512 µM); MIC (Streptococcus pneumoniae [32]): 0.016 mg/L (≈ 0.0273 µM); MIC (Streptococcus pneumoniae [33]): 0.06 mg/L (≈ 0.102 µM); MIC (Streptococcus pneumoniae [34]): 0.03 mg/L (≈ 0.0512 µM); MIC (Streptococcus pneumoniae [35]): 0.03 mg/L (≈ 0.0512 µM); MIC (Streptococcus pneumoniae [36]): 0.016 mg/L (≈ 0.0273 µM); MIC (Streptococcus pneumoniae [37]): 0.016 mg/L (≈ 0.0273 µM); MIC (Streptococcus pneumoniae [38]): 0.03 mg/L (≈ 0.0512 µM); MIC (Streptococcus pneumoniae [40]): 0.03 mg/L (≈ 0.0512 µM)
